Non-standard residues stand in square brackets, D forms with d. Residues, ends and D or L forms follow the SMILES beside them. Nle = CCCC[C@H](N)C(=O)O
Target: wild type (NL4-3) HIV-1 protease (Human immunodeficiency virus type 1 group M subtype B, UniProt P12497)
Experiment: FRET-based enzyme inhibition assay, wild type
Format: biochemical
In short: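 Commercial wild-type NL4-3 HIV-1 protease, supplied at 0.3 mg/ml, assayed by FRET with a fluorogenic HIV-1 substrate. Peptide test compounds carry a reduced (-CH2-NH-) bond in place of the labile peptide bond so the protease cannot cleave them. IC50 is the average of three independent experiments, with SD.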

For `CCCC[C@H](NC(=O)[C@H](C)NC(=O)[C@H](CCC(=O)O)NC(=O)[C@@H](N)Cc1ccccc1)C(=O)O` [Compound 7a, Phe-Glu-Ala-Nle] (H-FEA[Nle]-OH), the IC50 was > 1000 nM.
In the case of `CC(C)C[C@H](NC(=O)[C@@H](NC(=O)[C@@H](N)CCCNC(=N)N)C(C)C)C(=O)O` [Compound 7b, Arg-Val-Leu] (H-Arg-Val-Leu-OH), the IC50 is reported as > 1000 nM.
